Measurements reported in PubChem BioAssay AID588425 (Johns Hopkins Ion Channel Center, 2011).
Activity calls are given as the source filed them.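 The calls were made as follows: active = any inhibition of the KCNQ1 potassium channel at some tested dose, with a fitted dose response curve; inactive = no inhibition at any dose or no curve fitted.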

Biological target: Potassium voltage-gated channel subfamily KQT member 1 (Homo sapiens) (UniProt P51787)
Experiment: KCNQ1 channel current inhibition, SAR follow-up, selectivity assay for KCNQ2 inhibitor project, automated patch clamp, KCNQ1-CHO cells (AID 588425)
Settings: for current change, negative = inhibition: at 30 µM (top of the series)
Method in brief: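 System: KCNQ1-expressing CHO cells | Medium: NaCl/HEPES external, KCl/K-gluconate internal solutions | Probe or stimulus: Voltage stimulus from -70 mV holding, stepped to +40 mV | Schedule: 2,000 ms depolarization per sweep | Measured by: Automated patch clamp, amphotericin B-perforated recording of potassium current | Read-out: Percent current change relative to pre-compound current | Repeats: Four replicate recordings per concentration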

Potassium voltage-gated channel subfamily KQT member 1 (Homo sapiens), sequence (P51787 whole entry, looked up): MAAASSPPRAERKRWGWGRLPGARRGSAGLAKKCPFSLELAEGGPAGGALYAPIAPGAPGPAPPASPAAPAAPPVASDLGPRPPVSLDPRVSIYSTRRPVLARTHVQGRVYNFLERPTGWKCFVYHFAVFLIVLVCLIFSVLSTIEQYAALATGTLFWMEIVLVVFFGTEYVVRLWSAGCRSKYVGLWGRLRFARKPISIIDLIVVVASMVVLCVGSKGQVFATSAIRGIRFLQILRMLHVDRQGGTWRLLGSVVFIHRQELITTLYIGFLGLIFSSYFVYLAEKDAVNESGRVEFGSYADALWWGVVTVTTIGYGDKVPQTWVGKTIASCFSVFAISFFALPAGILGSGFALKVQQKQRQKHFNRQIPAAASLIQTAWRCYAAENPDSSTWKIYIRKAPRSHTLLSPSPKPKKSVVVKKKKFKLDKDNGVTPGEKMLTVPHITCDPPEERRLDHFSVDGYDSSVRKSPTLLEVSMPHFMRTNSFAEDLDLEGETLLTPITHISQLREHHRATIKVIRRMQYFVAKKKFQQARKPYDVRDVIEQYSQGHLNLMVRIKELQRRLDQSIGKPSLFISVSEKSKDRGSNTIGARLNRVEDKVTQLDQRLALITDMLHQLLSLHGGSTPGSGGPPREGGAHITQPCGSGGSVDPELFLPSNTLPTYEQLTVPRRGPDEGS

Row | SMILES | IC50 | current change, negative = inhibition
1 | CC[C@H](C(=O)Nc1ccc(N2CCCC2)cc1)c1ccccc1 |  | inactive
2 | CCC(C(=O)Nc1ccccc1N1CCCC1)c1cccc(OC)c1 (stereo unspecified) | 22.1 µM | 
3 | CCC(C(=O)Nc1ccccc1N1CCCC1)c1cccc(C(F)(F)F)c1 (stereo unspecified) |  | inactive
4 | CC(C(=O)Nc1ccccc1N1CCCC1)c1ccccc1 (stereo unspecified) | 29 µM | 
5 | CCC(C(=O)Nc1ccccc1N1CCCC1)c1ccc(Cl)c(Cl)c1 (stereo unspecified) | 9.96 µM | 
6 | CC[C@H](C(=O)Nc1ccccc1N1CCCC1)c1ccccc1 | 2.92 µM | 
7 | O=C(Nc1ccccc1N1CCCC1)C1CCc2ccccc21 (stereo unspecified) | 12.1 µM | 
8 | CCC(C(=O)Nc1ccccc1N1CCCC1)c1cccc(C)c1 (stereo unspecified) |  | inactive
9 | CCC(C(=O)Nc1ccccc1N1CCCC1)c1cccc(F)c1 (stereo unspecified) | 17.7 µM | 
10 | CCC(C(=O)Nc1ccccc1N1CCCC1)c1cccc(Cl)c1 (stereo unspecified) | 11.2 µM | 
11 | CCC(C(=O)Nc1ccccc1N1CCCC1)c1ccc(F)c(F)c1 (stereo unspecified) | 2.58 µM | 
12 | CCC(C(=O)Nc1ccccc1N1CCCC1)c1ccccc1 (stereo unspecified) | 19.5 µM | 

Next, values leading:

Row | IC50 | current change, negative = inhibition | SMILES
13 | 29 µM |  | CCC(C(=O)Nc1ccc(N2CCCC2)cc1)c1ccccc1 (stereo unspecified)
14 | 14.9 µM |  | CC[C@@H](C(=O)Nc1ccc(N2CCCC2)cc1)c1ccccc1
15 | 8.67 µM |  | CC[C@@H](C(=O)Nc1ccccc1N1CCCC1)c1ccccc1
16 | 13.7 µM |  | CCC(C(=O)Nc1ccccc1-n1cccc1)c1ccccc1 (stereo unspecified)
17 | 6.8 µM |  | CCC(C(=O)Nc1ccccc1N1CCCC1)c1ccc(F)cc1 (stereo unspecified)
18 |  | inactive | CCC(C(=O)Nc1ccccc1N1CCCC1)c1ccccc1F (stereo unspecified)
19 |  | inactive | C[C@H](C(=O)Nc1ccccc1N1CCCC1)c1ccccc1
20 |  | inactive | CCC(C(=O)Nc1ccccc1-c1ccccc1)c1ccccc1 (stereo unspecified)
21 |  | inactive | CCC(C(=O)Nc1ccccc1N1CCCC1)c1ccc(Cl)cc1 (stereo unspecified)
